Test results taken from ChEMBL document CHEMBL3108700, “Designing anti-inflammatory drugs from parasitic worms: a synthetic small molecule analogue of the Acanthocheilonema viteae product ES-62 prevents development of collagen-induced arthritis” (J Med Chem, 2013).
Calls of active or inactive are those of the source.

Columns and labels:
[1] = Cytotoxicity against LPS-stimulated BALB/c mouse BMDM assessed as loss of cell viability at 5 ug/mL preincubated for 18 hrs followed by LPS challenge measured after 24 hrs by 7-AAD staining-based flow cytometric analysis
How it was run: (§1)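 BALB/c bone marrow macrophages (2 × 10^5/well) were rested 24 h in complete RPMI, then given 5 μg/mL compound for 18 h. Cells were stained with 7-AAD for 10 min on ice and the dead fraction read by flow cytometry. One experiment is representative of two.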

[2] = target: T1, Toll-like receptor 4 (Mus musculus) (UniProt Q9QUK6); experiment: Inhibition of TLR4 in BALB/c mouse BMDM assessed as downregulation of LPS-stimulated IL-12p40 level at 5 ug/ml preincubated for 18 hrs followed by LPS challenge measured after 24 hrs by ELISA relative to control
T1 sequence (whole entry): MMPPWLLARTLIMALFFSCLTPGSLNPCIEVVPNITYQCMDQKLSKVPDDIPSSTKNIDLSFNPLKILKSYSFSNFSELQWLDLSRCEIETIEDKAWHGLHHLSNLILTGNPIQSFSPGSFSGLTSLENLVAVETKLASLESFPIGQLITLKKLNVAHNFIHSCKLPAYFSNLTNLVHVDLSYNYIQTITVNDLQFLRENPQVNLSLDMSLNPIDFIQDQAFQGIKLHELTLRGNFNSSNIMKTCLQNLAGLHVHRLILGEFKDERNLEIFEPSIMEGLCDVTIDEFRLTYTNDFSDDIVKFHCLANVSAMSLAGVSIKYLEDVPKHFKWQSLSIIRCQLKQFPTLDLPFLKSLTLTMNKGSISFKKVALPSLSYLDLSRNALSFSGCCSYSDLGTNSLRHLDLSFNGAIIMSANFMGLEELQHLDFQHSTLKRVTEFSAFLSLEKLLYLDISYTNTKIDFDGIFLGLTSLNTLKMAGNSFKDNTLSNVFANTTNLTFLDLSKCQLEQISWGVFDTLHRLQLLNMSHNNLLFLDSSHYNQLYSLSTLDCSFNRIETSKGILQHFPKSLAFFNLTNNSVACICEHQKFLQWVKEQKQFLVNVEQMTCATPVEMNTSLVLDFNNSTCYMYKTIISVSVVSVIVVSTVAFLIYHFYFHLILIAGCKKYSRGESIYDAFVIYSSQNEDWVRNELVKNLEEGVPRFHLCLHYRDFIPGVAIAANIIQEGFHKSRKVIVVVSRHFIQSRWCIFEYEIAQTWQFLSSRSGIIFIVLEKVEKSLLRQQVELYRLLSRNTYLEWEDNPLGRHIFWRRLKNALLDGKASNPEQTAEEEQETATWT
How it was run: (§2)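 BALB/c male bone marrow macrophages were differentiated 7 days with L929 supernatant (≥99% CD11b+/F4/80+). Cells were plated at 2 × 10^5/well in triplicate, rested overnight, and given compounds at 5 μg/mL for 18 h. They were then stimulated with 100 ng/mL S. minnesota LPS, 10 ng/mL Pam3CSK4 (BLP) or 0.01 μM CpG for 24 h. Supernatant IL-12p40 and IL-6 were measured by ELISA (sensitivity 16 pg/mL).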

[3] = Cytotoxicity against BLP-stimulated BALB/c mouse BMDM assessed as loss of cell viability at 5 ug/mL preincubated for 18 hrs followed by BLP challenge measured after 24 hrs by 7-AAD staining-based flow cytometric analysis; how it was run: as §1
[4] = target: T2, Toll-like receptor 9 (Mus musculus) (UniProt Q9EQU3); experiment: Inhibition of TLR9 in BALB/c mouse BMDM assessed as downregulation of CpG-stimulated IL-12p40 level at 5 ug/ml preincubated for 18 hrs followed by CpG challenge measured after 24 hrs by ELISA relative to control; how it was run: as §2
T2 sequence (whole entry): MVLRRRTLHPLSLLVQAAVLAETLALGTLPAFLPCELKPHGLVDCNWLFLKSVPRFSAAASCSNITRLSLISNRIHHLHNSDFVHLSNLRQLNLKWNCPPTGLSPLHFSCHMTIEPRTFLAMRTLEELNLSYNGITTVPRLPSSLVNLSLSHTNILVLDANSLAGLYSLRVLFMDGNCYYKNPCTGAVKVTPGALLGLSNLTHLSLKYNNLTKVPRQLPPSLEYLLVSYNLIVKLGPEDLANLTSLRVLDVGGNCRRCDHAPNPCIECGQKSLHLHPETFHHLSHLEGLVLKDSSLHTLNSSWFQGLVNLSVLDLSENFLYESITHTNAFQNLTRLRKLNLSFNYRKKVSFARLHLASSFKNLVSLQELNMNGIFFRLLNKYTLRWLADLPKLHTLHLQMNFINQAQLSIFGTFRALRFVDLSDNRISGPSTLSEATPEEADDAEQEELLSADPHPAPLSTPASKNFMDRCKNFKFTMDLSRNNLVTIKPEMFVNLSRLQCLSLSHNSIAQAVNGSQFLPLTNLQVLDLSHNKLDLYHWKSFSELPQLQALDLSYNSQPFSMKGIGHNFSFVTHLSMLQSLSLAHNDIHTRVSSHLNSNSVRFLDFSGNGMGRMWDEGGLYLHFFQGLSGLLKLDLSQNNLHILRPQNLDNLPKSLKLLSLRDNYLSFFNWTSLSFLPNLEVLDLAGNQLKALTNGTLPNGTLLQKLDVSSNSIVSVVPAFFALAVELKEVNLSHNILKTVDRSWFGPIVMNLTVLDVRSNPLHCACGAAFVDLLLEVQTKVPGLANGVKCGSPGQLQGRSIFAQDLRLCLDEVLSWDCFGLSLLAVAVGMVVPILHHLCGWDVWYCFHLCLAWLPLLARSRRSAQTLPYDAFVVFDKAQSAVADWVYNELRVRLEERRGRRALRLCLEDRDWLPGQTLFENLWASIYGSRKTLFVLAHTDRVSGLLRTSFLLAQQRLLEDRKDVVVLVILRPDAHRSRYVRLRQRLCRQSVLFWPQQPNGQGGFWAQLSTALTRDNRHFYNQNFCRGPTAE

Mus musculus = experiment: Antiinflammatory activity in DBA/1 mouse collagen-induced arthritis model assessed as reduction of hind paw width at 50 ug/kg, sc administered 2 days prior to collagen challenge continued till day 21 post collagen challenge; format: functional, organism-based
How it was run: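 Collagen-induced arthritis mice were dosed subcutaneously (1 μg/dose) or given PBS on days −2, 0 and 21. Arthritis was scored clinically and hind paw width measured. Incidence was the % of mice with severity score ≥2 (cumulative) or ≥4 (high score). Results are mean ± SEM. Scores n = 13 per group, pooled from two experiments; paw width n = 7, from a single experiment.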

TLR2/TLR6 (Mus musculus) = TLR2/TLR6 (Mus musculus) (UniProt Q9QUN7+Q9EPW9); experiment: Inhibition of TLR2/6 in BALB/c mouse BMDM assessed as downregulation of BLP-stimulated IL-12p40 level at 5 ug/ml preincubated for 18 hrs followed by BLP challenge measured after 24 hrs by ELISA relative to control; format: protein-complex assay; how it was run: as §2
[5] = target: T2, Toll-like receptor 9 (Mus musculus); experiment: Inhibition of TLR9 in BALB/c mouse BMDM assessed as downregulation of CpG-stimulated IL-6 level at 5 ug/ml preincubated for 18 hrs followed by CpG challenge measured after 24 hrs by ELISA relative to control; how it was run: as §2

inhibition [2]: Active | inhibition [4]: Active | inhibition (TLR2/TLR6 (Mus musculus)): Active | inhibition [5]: Active
SMILES: CN(C)CCS(=O)(=O)Cc1ccc(Br)cc1
Activity [1]: Non-toxic | Activity [3]: Non-toxic | Activity (Mus musculus): Active
